From PMC7134392 (ChemMedChem, 2018) come the findings set out here.

SMILES strings stand for the structures.

The target in assay [1] is full-length human estrogen receptor β (Homo sapiens, UniProt Q92731). As to the kind of experiment: Competitive radiometric ligand binding assay, ERβ. To be noted: relative binding affinity, estradiol = 100; single determinations for RBA < 0.01. In short, it runs like this:
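Full-length human ERβ incubated with radiolabelled estradiol tracer and competing test compound on ice for 18–24 h. Receptor-bound tracer was adsorbed onto hydroxyapatite, washed with buffer, and counted by scintillation. Affinity was expressed as RBA relative to estradiol = 100. Most values are the average of 2–3 determinations ± SD.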

Another assay has as its system RAW264.7 cells. As to the kind of experiment: Toxicity. The note with it: read-out: IC50 Toxicity (Tox.), Alamar blue cell viability. The assay is classed as cell-based. In short, it runs like this: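 RAW264.7 cells were grown in RPMI 1640 with 10% FCS, 50 μM 2-mercaptoethanol and penicillin/streptomycin. Cells were seeded at 50,000 per well in phenol-red-free medium ≥12 h beforehand. In the TNFα assay setting, cells were dosed with test compound from 50 μM to 0.023 μM (three-fold steps) or DMSO. Viability was read by Alamar blue. Means ± SD are from 3 independent experiments.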

Assay [2] addresses T1, full-length human estrogen receptor α (Homo sapiens, UniProt P03372).
T1 sequence (P03372 1-595): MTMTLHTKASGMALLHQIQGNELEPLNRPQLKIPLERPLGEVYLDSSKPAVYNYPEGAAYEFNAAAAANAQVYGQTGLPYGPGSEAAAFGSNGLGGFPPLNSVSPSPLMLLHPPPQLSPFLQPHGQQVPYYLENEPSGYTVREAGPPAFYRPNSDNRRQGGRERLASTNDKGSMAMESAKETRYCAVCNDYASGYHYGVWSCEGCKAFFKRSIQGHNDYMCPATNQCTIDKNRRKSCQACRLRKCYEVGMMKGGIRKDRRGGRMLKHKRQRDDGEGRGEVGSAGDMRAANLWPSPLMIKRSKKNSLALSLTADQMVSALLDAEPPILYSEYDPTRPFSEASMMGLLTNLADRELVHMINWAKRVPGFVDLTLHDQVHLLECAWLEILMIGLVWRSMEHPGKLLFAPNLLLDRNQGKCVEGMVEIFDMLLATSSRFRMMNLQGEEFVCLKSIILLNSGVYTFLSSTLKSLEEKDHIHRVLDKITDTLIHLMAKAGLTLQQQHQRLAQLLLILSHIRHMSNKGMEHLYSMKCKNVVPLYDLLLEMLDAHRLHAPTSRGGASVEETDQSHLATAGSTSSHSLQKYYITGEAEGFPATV
As to the kind of experiment: Competitive radiometric ligand binding assay, ERα. To be noted: relative binding affinity, estradiol = 100; single determinations for RBA < 0.01.

Sequence of full-length human estrogen receptor β (Q92731 whole entry): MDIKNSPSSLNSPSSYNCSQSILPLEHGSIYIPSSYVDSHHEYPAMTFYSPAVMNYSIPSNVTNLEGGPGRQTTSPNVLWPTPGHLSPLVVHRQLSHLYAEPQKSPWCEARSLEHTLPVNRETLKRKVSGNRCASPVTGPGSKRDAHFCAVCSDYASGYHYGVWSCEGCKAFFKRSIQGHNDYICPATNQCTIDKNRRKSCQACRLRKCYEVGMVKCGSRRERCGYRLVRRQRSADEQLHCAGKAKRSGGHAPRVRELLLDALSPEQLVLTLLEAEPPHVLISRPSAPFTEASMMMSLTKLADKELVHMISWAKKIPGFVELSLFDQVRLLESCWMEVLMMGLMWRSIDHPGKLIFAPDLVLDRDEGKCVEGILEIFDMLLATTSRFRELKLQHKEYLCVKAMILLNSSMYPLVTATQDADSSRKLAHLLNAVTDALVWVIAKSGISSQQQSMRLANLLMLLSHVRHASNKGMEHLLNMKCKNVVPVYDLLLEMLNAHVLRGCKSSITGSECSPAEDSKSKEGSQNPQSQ

By IC50 is commonly meant the concentration needed to halve the response being measured. Turning to `Cc1c(-c2ccc(O)cc2)nn(-c2ccc(O)cc2)c1-c1ccc(OCCN2CCCCC2)cc1` [Compound 1, methyl-piperidino-pyrazole], the “RBA ERβ” value in assay [1] was 0.05 ± 0.01. Moreover, the IC50 in the assay on RAW264.7 cells was 11.5 ± 2.4 µM. The “RBA ERα” value in assay [2] is given as 12.0 ± 2.0.
